Columns and labels:
HepG2 [1] = assay: Induction of apoptosis in human HepG2 cells assessed as viable cells at 200 nM after 48 hrs by annexin-V-FITC and propidium iodide staining based flow cytometry (reference value: 93.2%); format: functional; conditions: HepG2, 48 h, read-out: Activity
Rattus norvegicus [2] = assay: AUC in rat at 2.25 mg/kg, iv; format: ADME, organism-based, Plasma; parameters: dose 2.25 mg/kg, route intravenous; conditions: in vivo
Method in brief: (§1)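 Rat pharmacokinetics; oral and intravenous dosing, with group sizes of 5, 5 and 4 rats. Parameters derived: systemic clearance, volume of distribution, area under the plasma concentration–time curve, maximum plasma concentration and percent oral bioavailability.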

HepG2 [3] = assay: Induction of apoptosis in human HepG2 cells assessed as late apoptotic cells at 50 nM after 48 hrs by annexin-V-FITC and propidium iodide staining based flow cytometry (reference value: 1.03%); format: functional
Method in brief: (§2)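 HepG2 cells treated with 50, 100 or 200 nM compound or DMSO vehicle for 24 or 48 h at 37 °C. Labeled with annexin-V-FITC and PI and analyzed by flow cytometry. Cells classified as early apoptotic (annexin-V+/PI−), late apoptotic (annexin-V+/PI+) or necrotic (annexin-V−/PI+).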

HepG2 [4] = assay: Induction of apoptosis in human HepG2 cells assessed as necrotic cells at 100 nM after 24 hrs by annexin-V-FITC and propidium iodide staining based flow cytometry (reference value: 2.16%); format: functional; method in brief: as §2
HepG2 [5] = assay: Induction of apoptosis in human HepG2 cells assessed as viable cells at 200 nM after 24 hrs by annexin-V-FITC and propidium iodide staining based flow cytometry (reference value: 93.2%); format: functional; conditions: HepG2, 24 h, read-out: Activity
HepG2 [6] = assay: Induction of apoptosis in human HepG2 cells assessed as late apoptotic cells at 200 nM after 24 hrs by annexin-V-FITC and propidium iodide staining based flow cytometry (reference value: 1.03%); format: functional; method in brief: as §2
A-375 = assay: Antiproliferative activity against human A375 cells assessed as inhibition of cell proliferation after 48 hrs by MTT assay; format: functional, cell-based; conditions: A-375, 48 h
Method in brief: (§3)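 Cells grown at 37 °C in humidified 5% CO2. K562, C26 and HCT lines in RPMI-1640; other lines in DMEM; both media with 10% FBS, penicillin and streptomycin. 1000 cells/well seeded, incubated overnight, then compound at various doses for 48 h. MTT added for 4 h, formazan dissolved in DMSO, absorbance read at 590 nm. IC50 from dose–response curves, mean ± SEM of at least three independent experiments.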

HepG2 [7] = assay: Induction of apoptosis in human HepG2 cells assessed as late apoptotic cells at 200 nM after 48 hrs by annexin-V-FITC and propidium iodide staining based flow cytometry (reference value: 1.03%); format: functional; method in brief: as §2
HepG2 [8] = assay: Induction of apoptosis in human HepG2 cells assessed as necrotic cells at 50 nM after 24 hrs by annexin-V-FITC and propidium iodide staining based flow cytometry (reference value: 2.16%); format: functional
[9] = Antiproliferative activity against taxol resistant human HCT8 cells assessed as inhibition of cell proliferation after 48 hrs by MTT assay; format: functional, cell-based; conditions: HCT-8, 48 h; method in brief: as §3
HepG2 [10] = assay: Induction of apoptosis in human HepG2 cells assessed as necrotic cells at 200 nM after 24 hrs by annexin-V-FITC and propidium iodide staining based flow cytometry (reference value: 2.16%); format: functional; method in brief: as §2
[11] = Antiproliferative activity against taxol resistant human […] cells assessed as inhibition of cell proliferation after 48 hrs by MTT assay; format: functional, cell-based; conditions: A2780, 48 h; method in brief: as §3
[12] = Antiproliferative activity against human HCT116 cells assessed as inhibition of cell proliferation after 48 hrs by MTT assay; format: functional, cell-based; conditions: HCT-116, 48 h
HepG2 [13] = assay: Induction of apoptosis in human HepG2 cells assessed as necrotic cells at 50 nM after 48 hrs by annexin-V-FITC and propidium iodide staining based flow cytometry (reference value: 2.16%); format: functional
HepG2 [14] = assay: Induction of apoptosis in human HepG2 cells assessed as viable cells at 100 nM after 24 hrs by annexin-V-FITC and propidium iodide staining based flow cytometry (reference value: 93.2%); format: functional; conditions: HepG2, 24 h, read-out: Activity
HepG2 [15] = assay: Induction of apoptosis in human HepG2 cells assessed as late apoptotic cells at 100 nM after 24 hrs by annexin-V-FITC and propidium iodide staining based flow cytometry (reference value: 1.03%); format: functional; method in brief: as §2
Rattus norvegicus [16] = assay: Volume of distribution at steady state in rat at 9 mg/kg, po; format: ADME, organism-based; parameters: dose 9 mg/kg, route oral; conditions: in vivo
HepG2 [17] = assay: Induction of apoptosis in human HepG2 cells assessed as viable cells at 50 nM after 24 hrs by annexin-V-FITC and propidium iodide staining based flow cytometry (reference value: 93.2%); format: functional; conditions: HepG2, 24 h, read-out: Activity
HepG2 [18] = assay: Induction of apoptosis in human HepG2 cells assessed as necrotic cells at 200 nM after 48 hrs by annexin-V-FITC and propidium iodide staining based flow cytometry (reference value: 2.16%); format: functional
Rattus norvegicus [19] = assay: Systemic clearance in rat at 9 mg/kg, po; format: ADME, organism-based; parameters: dose 9 mg/kg, route oral; conditions: in vivo
[20] = Antiproliferative activity against human DLD1 cells assessed as inhibition of cell proliferation after 48 hrs by MTT assay; format: functional, cell-based; conditions: DLD-1, 48 h; method in brief: as §3
HepG2 [21] = assay: Induction of apoptosis in human HepG2 cells assessed as necrotic cells at 100 nM after 48 hrs by annexin-V-FITC and propidium iodide staining based flow cytometry (reference value: 2.16%); format: functional; method in brief: as §2
HepG2 [22] = assay: Induction of apoptosis in human HepG2 cells assessed as early apoptotic cells at 50 nM after 48 hrs by annexin-V-FITC and propidium iodide staining based flow cytometry (reference value: 3.63%); format: functional; method in brief: as §2
U-251 = assay: Antiproliferative activity against human U251 cells assessed as inhibition of cell proliferation after 48 hrs by MTT assay; format: functional, cell-based; conditions: U-251, 48 h; method in brief: as §3
HepG2 [23] = assay: Induction of apoptosis in human HepG2 cells assessed as early apoptotic cells at 100 nM after 48 hrs by annexin-V-FITC and propidium iodide staining based flow cytometry (reference value: 3.63%); format: functional; method in brief: as §2
HepG2 [24] = assay: Induction of cell cycle arrest in human HepG2 cells assessed as accumulation at G0/G1 phase at 50 nM after 24 hrs by propidium iodide staining based flow cytometry (reference value: 58.2%); format: functional
[25] = Oral bioavailability in rat at 9 mg/kg; format: ADME, organism-based; conditions: in vivo
Rattus norvegicus [26] = assay: AUC in rat at 9 mg/kg, po; format: ADME, organism-based, Plasma; parameters: dose 9 mg/kg, route oral; conditions: in vivo; method in brief: as §1
[27] = Antiproliferative activity against human ES2 cells assessed as inhibition of cell proliferation after 48 hrs by MTT assay; format: functional, cell-based; conditions: ES-2, 48 h
K562 = assay: Antiproliferative activity against human K562 cells assessed as inhibition of cell proliferation after 48 hrs by MTT assay; format: functional, cell-based; conditions: K562, 48 h; method in brief: as §3
HepG2 [28] = assay: Induction of cell cycle arrest in human HepG2 cells assessed as accumulation at S phase phase at 50 nM after 24 hrs by propidium iodide staining based flow cytometry (reference value: 30.6%); format: functional
HepG2 [29] = assay: Induction of cell cycle arrest in human HepG2 cells assessed as accumulation at G2/M phase phase at 200 nM after 24 hrs by propidium iodide staining based flow cytometry (reference value: 11.2%); format: functional
HCT-8 = assay: Resistance index, ratio of IC50 for taxol resistant human HCT8 cells to IC50 for parental human HCT8 cells; format: functional
HepG2 [30] = assay: Induction of apoptosis in human HepG2 cells assessed as viable cells at 50 nM after 48 hrs by annexin-V-FITC and propidium iodide staining based flow cytometry (reference value: 93.2%); format: functional; conditions: HepG2, 48 h, read-out: Activity

## COc1ccc(/C=C/C(=O)c2ccc(OC)c3c2OC(C)(C)C=C3)cc1N
HepG2 [1]
  viability at 0.2 µM: 41.7%
Rattus norvegicus [2]
  AUC: 1810 ng·h/mL
HepG2 [3]
  Activity: 17.69%
HepG2 [4]
  Activity: 3.83%
HepG2 [5]
  viability at 0.2 µM: 63.1%
HepG2 [6]
  Activity: 23.46%
A-375
  IC50: 22 nM
HepG2 [7]
  Activity: 34.72%
HepG2 [8]
  Activity: 4.71%
[9]
  IC50: 152 nM
HepG2 [10]
  Activity: 1.95%
[11]
  IC50: 84 nM
[12]
  IC50: 21 nM
HepG2 [13]
  Activity: 2.76%
HepG2 [14]
  viability at 0.1 µM: 74.1%
HepG2 [15]
  Activity: 12.43%
Rattus norvegicus [16]
  Vdss: 25 L/kg
HepG2 [17]
  viability at 0.05 µM: 88.8%
HepG2 [18]
  Activity: 3.54%
Rattus norvegicus [19]
  CL: 98.3 mL/min/kg
[20]
  IC50: 18 nM
HepG2 [21]
  Activity: 5.45%
HepG2 [22]
  Activity: 13.45%
U-251
  IC50: 24 nM
HepG2 [23]
  Activity: 16.34%
HepG2 [24]
  Activity: 56.6%
[25]
  bioavailability: 28%
Rattus norvegicus [26]
  AUC: 2040 ng·h/mL
[27]
  IC50: 8 nM
K562
  IC50: 18 nM
HepG2 [28]
  Activity: 23.9%
HepG2 [29]
  Activity: 43.3%
HCT-8
  Ratio IC50: 9.5
HepG2 [30]
  viability at 0.05 µM: 66.1%

— ChEMBL document CHEMBL3351994, “Synthesis and biological evaluation of novel millepachine derivatives as a new class of tubulin polymerization inhibitors” (J Med Chem, 2014)
